Test results from ChEMBL document CHEMBL1123413, “Synthesis and biological evaluation of 1-(1,2-benzisothiazol-3-yl)- and (1,2-benzisoxazol-3-yl)piperazine derivatives as potential antipsychotic agents” (J Med Chem, 1986).

Assays:
[1] = Binding affinity against Muscarinic acetylcholine receptor was measured using radioligand ([3H]QNB) binding assay
[2] = target: T1, Adrenergic receptor alpha-1 (Rattus norvegicus, UniProt P15823+P23944+P43140)
T1 sequence (P15823 whole entry): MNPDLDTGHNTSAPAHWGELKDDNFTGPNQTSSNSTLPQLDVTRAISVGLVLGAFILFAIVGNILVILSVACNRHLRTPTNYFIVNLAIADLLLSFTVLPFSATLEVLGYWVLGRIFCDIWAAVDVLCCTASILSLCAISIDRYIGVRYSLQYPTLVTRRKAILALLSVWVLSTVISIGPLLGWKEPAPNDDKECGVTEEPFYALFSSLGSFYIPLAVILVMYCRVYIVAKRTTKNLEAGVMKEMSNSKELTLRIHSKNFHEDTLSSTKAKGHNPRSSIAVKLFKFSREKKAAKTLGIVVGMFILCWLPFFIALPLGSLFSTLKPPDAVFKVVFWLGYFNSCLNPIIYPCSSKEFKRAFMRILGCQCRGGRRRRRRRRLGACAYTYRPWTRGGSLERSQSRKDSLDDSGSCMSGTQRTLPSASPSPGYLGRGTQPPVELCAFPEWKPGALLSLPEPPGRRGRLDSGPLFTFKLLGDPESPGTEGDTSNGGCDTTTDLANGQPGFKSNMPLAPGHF
T1 sequence (P23944 whole entry): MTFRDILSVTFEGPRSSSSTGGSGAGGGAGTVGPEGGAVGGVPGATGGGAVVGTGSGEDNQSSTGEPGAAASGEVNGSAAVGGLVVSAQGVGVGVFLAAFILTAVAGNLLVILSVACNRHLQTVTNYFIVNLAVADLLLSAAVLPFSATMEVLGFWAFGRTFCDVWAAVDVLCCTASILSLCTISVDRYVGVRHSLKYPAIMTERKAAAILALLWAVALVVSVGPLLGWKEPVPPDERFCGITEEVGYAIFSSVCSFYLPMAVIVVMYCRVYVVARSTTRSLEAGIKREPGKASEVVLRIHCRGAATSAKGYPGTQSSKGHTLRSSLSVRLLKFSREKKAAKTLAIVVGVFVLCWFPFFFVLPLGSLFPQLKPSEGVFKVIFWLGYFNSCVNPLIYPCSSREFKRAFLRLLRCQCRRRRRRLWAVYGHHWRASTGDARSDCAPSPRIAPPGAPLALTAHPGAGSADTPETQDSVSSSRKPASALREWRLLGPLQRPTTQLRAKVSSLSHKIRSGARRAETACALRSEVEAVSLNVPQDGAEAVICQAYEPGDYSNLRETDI
T1 sequence (P43140 whole entry): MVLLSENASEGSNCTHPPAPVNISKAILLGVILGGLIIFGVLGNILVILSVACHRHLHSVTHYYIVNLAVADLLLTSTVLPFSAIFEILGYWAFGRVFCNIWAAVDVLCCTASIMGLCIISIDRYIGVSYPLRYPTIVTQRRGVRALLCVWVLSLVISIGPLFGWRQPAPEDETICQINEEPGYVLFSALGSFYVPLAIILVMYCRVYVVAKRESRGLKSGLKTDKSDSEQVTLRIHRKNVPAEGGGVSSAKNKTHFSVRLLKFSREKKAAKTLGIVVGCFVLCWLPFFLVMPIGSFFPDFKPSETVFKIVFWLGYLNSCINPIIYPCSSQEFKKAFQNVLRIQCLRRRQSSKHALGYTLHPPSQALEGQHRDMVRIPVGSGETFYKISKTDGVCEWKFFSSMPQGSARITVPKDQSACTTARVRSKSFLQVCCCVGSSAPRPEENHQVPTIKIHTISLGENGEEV

[3] = Binding affinity against desipramine receptor was measured using radioligand ([3H]desipramine) binding assay; design: species or system Rattus norvegicus
[4] = target: Dopamine receptor; test: Compound was tested for its effect on dopamine saturation analysis; format: protein assay
[5] = target: D(2) dopamine receptor (Rattus norvegicus, UniProt P61169); test: In vitro affinity for rat striatal Dopamine receptor D2 labeled with [3H]spiperone
Sequence of D(2) dopamine receptor (P61169 whole entry): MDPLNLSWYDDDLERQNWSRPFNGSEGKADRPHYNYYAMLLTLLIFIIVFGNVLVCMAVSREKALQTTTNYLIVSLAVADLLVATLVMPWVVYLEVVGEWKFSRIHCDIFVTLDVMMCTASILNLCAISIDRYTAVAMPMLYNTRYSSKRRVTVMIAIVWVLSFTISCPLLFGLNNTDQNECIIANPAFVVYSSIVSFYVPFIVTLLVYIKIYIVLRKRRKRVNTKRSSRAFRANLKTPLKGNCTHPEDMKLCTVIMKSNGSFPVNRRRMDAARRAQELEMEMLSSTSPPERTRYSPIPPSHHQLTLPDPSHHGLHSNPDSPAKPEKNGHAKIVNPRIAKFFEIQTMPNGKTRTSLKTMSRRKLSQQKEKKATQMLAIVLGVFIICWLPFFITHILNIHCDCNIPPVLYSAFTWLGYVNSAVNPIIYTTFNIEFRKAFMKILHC

[6] = organism: Mus musculus; test: Compound was tested for inhibition of spontaneous motor activity in mouse.; format: functional
[7] = target: GABA-A receptor; anion channel; test: Inhibition of [3H]muscimol binding to Gamma-aminobutyric acid (GABA-A) receptor; format: protein-complex assay, Rattus norvegicus
[8] = organism: Mus musculus; test: Compound was tested for inhibition of physostigmine lethality in mouse.; format: functional
Procedure, shortened: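 Groups of 10 nonfasted male mice dosed orally with test compound (initial 100 mg/kg) or vehicle (distilled H2O or 0.5% methocel). At 30 min, physostigmine given ip at 1.25 mg/kg, and lethality followed for up to 1 h. Active compounds retested at lower doses, 10 mice/dose, for dose response. ED50 by Berkson's method.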

[9] = Binding affinity against histamine receptor was measured using radioligand ([3H]-pyrilamine) binding assay

Cl.O=C1CC2(CCCC2)CC(=O)N1CCCCN1CCN(c2nsc3ccccc23)CC1 [TIOSPIRONE HYDROCHLORIDE]
IC50 [1]: > 1000 nM | IC50 [2]: 47 nM | IC50 [3]: > 1000 nM | Kd [4]: 0.3337 nM | IC50 [5]: 8 nM | ED50 [6]: 17.3 mg/kg | IC50 [7]: > 1000 nM | ED50 [8]: 294 mg/kg | IC50 [9]: 142 nM
